Measured values as given in ChEMBL document CHEMBL3352487, “Synthesis, antibacterial activity, and biological evaluation of formyl hydroxyamino derivatives as novel potent peptide deformylase inhibitors against drug-resistant bacteria” (Eur J Med Chem, 2014).
≈ marks a conversion by molar mass, not a printed value.

How the values were obtained:
[1] = Stability of the compound in artificial gastric juice measured every 2 hrs for 12 hrs by HPLC analysis; type: ADME; details: simulated gi fluid
[2] = tested on: Staphylococcus aureus; experiment: Antimicrobial activity against methicillin-resistant Staphylococcus aureus after 24 hrs by broth microdilution method; type: functional
Outline: (§1)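 Broth microdilution following NCCLS M7-A4, using ATCC strains and clinical isolates from a provincial hospital.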

[3] = tested on: Staphylococcus epidermidis; experiment: Antimicrobial activity against Staphylococcus epidermidis after 24 hrs by broth microdilution method; type: functional
Outline: (§2)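 Broth microdilution following NCCLS M7-A4; ATCC strains and clinical isolates from a provincial hospital.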

[4] = tested on: Escherichia coli; experiment: Antimicrobial activity against Escherichia coli isolate 1 after 24 hrs by broth microdilution method; type: functional; details: isolate 1, 24 h; outline: as §2
[5] = Stability of the compound in artificial intestinal juice measured every 2 hrs for 12 hrs by HPLC analysis; type: physicochemical; details: simulated gi fluid
[6] = Solubility of the compound in artificial intestinal juice measured every 2 hrs for 12 hrs by HPLC analysis; type: physicochemical; details: simulated gi fluid
[7] = tested on: Staphylococcus aureus; experiment: Antimicrobial activity against Staphylococcus aureus after 24 hrs by broth microdilution method; type: functional; outline: as §2
[8] = Solubility of the compound in artificial gastric juice measured every 2 hrs for 12 hrs by HPLC analysis; type: ADME; details: simulated gi fluid
[9] = tested on: Escherichia coli; experiment: Antimicrobial activity against Escherichia coli isolate 2 after 24 hrs by broth microdilution method; type: functional; details: isolate 2, 24 h; outline: as §2
[10] = tested on: Staphylococcus aureus; experiment: Antimicrobial activity against methicillin-susceptible Staphylococcus aureus after 24 hrs by broth microdilution method; type: functional; outline: as §2
[11] = molecular target: T1, hERG (KCNH2) (Homo sapiens, UniProt Q12809); experiment: Inhibition of human ERG at 10 uM
T1 sequence (Q12809 whole entry): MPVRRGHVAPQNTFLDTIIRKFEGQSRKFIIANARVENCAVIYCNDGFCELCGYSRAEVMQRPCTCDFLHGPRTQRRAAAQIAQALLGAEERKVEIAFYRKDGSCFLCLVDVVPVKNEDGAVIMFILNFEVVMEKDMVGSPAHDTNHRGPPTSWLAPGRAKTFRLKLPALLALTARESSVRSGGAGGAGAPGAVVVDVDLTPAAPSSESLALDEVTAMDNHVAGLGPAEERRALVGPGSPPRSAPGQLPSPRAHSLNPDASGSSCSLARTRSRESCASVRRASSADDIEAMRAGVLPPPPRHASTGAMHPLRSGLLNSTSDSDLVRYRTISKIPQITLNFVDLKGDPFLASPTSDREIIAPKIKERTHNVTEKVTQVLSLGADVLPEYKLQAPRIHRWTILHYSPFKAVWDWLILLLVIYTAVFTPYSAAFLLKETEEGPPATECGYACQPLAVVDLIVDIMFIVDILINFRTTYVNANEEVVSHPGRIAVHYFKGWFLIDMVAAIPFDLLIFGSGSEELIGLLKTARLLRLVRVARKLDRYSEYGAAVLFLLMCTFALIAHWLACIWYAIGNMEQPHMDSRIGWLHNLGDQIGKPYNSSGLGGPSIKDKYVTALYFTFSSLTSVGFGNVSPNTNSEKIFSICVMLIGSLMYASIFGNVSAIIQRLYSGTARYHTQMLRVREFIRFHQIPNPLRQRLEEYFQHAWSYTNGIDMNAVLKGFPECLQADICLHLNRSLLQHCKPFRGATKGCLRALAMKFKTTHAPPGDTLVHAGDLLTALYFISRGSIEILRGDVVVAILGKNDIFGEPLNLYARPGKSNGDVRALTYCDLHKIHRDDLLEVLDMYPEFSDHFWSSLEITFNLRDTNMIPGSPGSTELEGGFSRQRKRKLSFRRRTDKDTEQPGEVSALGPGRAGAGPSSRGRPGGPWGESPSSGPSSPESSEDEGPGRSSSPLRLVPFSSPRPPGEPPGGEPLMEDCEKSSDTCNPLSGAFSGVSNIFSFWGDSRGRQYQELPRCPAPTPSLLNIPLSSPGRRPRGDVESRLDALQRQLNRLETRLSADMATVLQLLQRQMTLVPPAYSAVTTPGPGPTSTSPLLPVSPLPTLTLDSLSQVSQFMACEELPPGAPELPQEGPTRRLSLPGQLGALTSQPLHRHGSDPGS

[12] = Half life in Sprague-Dawley rat at 5 mg/kg, iv; type: ADME, organism-based; design: dose 5 mg/kg, route intravenous; details: in vivo
[13] = Tmax in Sprague-Dawley rat at 25 mg/kg, po; type: ADME, organism-based; design: dose 25 mg/kg, route oral; details: in vivo
[14] = Cmax in Sprague-Dawley rat at 25 mg/kg, po; type: ADME, organism-based; design: dose 25 mg/kg, route oral; details: in vivo
[15] = Clearance in Sprague-Dawley rat at 5 mg/kg, iv; type: ADME, organism-based; design: dose 5 mg/kg, route intravenous; details: in vivo
[16] = Mean residence time (0 to t) in Sprague-Dawley rat at 5 mg/kg, iv; type: ADME, organism-based; design: dose 5 mg/kg, route intravenous; details: in vivo
[17] = AUC (0 to t) in Sprague-Dawley rat at 25 mg/kg, po; type: ADME, organism-based; design: dose 25 mg/kg, route oral; details: plasma
[18] = Volume of distribution at steady state in Sprague-Dawley rat at 5 mg/kg, iv; type: ADME, organism-based; design: dose 5 mg/kg, route intravenous; details: in vivo, read-out: Vdss
[19] = AUC (0 to t) in Sprague-Dawley rat at 5 mg/kg, iv; type: ADME, organism-based; design: dose 5 mg/kg, route intravenous; details: plasma
[20] = AUC (0 to infinity) in Sprague-Dawley rat at 5 mg/kg, iv; type: ADME, organism-based; design: time infinity, dose 5 mg/kg, route intravenous; details: plasma
[21] = molecular target: T1, hERG (KCNH2); experiment: Inhibition of human ERG at 1 uM
[22] = Half life in Sprague-Dawley rat at 25 mg/kg, po; type: ADME, organism-based; design: dose 25 mg/kg, route oral; details: in vivo
[23] = AUC (0 to infinity) in Sprague-Dawley rat at 25 mg/kg, po; type: ADME, organism-based; design: dose 25 mg/kg, route oral, time infinity; details: plasma
[24] = Mean residence time (0 to t) in Sprague-Dawley rat at 25 mg/kg, po; type: ADME, organism-based; design: dose 25 mg/kg, route oral; details: in vivo
[25] = Oral bioavailability in Sprague-Dawley rat at 25 mg/kg; type: ADME, organism-based; details: in vivo
[26] = tested on: Haemophilus influenzae; experiment: Antimicrobial activity against AcrA-deficient Haemophilus influenzae H128 after 24 hrs by broth microdilution method; type: functional; details: H128, 24 h; outline: as §2
[27] = tested on: Streptococcus pneumoniae; experiment: Antimicrobial activity against Streptococcus pneumoniae N1387 after 24 hrs by broth microdilution method; type: functional; details: N1387, 24 h; outline: as §2
[28] = tested on: Streptococcus pneumoniae; experiment: Antimicrobial activity against Streptococcus pneumoniae 1629 after 24 hrs by broth microdilution method; type: functional; details: Streptococcus pneumoniae, 1629, 24 h; outline: as §2
[29] = tested on: Staphylococcus aureus; experiment: Antimicrobial activity against Staphylococcus aureus WCUH29 after 24 hrs by broth microdilution method; type: functional; details: WCUH29, 24 h; outline: as §2
[30] = tested on: Haemophilus influenzae; experiment: Antimicrobial activity against Haemophilus influenzae H128 after 24 hrs by broth microdilution method; type: functional; details: H128, 24 h; outline: as §2
[31] = tested on: Moraxella catarrhalis; experiment: Antimicrobial activity against Moraxella catarrhalis 1502 after 24 hrs by broth microdilution method; type: functional; details: Moraxella catarrhalis, 1502, 24 h; outline: as §2
[32] = tested on: Enterococcus faecalis; experiment: Antimicrobial activity against Enterococcus faecalis Isolate 1 after 24 hrs by broth microdilution method; type: functional; details: Isolate 1, 24 h; outline: as §2
[33] = tested on: Streptococcus pyogenes; experiment: Antimicrobial activity against Streptococcus pyogenes 1307006P after 24 hrs by broth microdilution method; type: functional; outline: as §2
[34] = tested on: Streptococcus pneumoniae; experiment: Antimicrobial activity against Streptococcus pneumoniae ERY2 after 24 hrs by broth microdilution method; type: functional; details: ERY2, 24 h; outline: as §2
[35] = tested on: Streptococcus pyogenes; experiment: Antimicrobial activity against Streptococcus pyogenes 1308007P after 24 hrs by broth microdilution method; type: functional; outline: as §2
[36] = tested on: Escherichia coli; experiment: Antimicrobial activity against Escherichia coli isolate 3 after 24 hrs by broth microdilution method; type: functional; details: isolate 3, 24 h; outline: as §2
[37] = tested on: Staphylococcus aureus; experiment: Antimicrobial activity against Staphylococcus aureus OXFORD after 24 hrs by broth microdilution method; type: functional; outline: as §1
[38] = tested on: Haemophilus influenzae; experiment: Antimicrobial activity against Haemophilus influenzae Q1 after 24 hrs by broth microdilution method; type: functional; details: Q1, 24 h; outline: as §2
[39] = tested on: Enterococcus faecium; experiment: Antimicrobial activity against Enterococcus faecium X7501 after 24 hrs by broth microdilution method; type: functional; details: X7501, 24 h; outline: as §2

SMILES	Stability [1]	MIC [2] [µg/mL]	MIC [3] [µg/mL]	MIC [4] [µg/mL]	Stability [5]	solubility [6]	MIC [7] [µg/mL]	solubility [8]	MIC [9] [µg/mL]	MIC [10] [µg/mL]	MIC [26] [µg/mL]	MIC [27] [µg/mL]	MIC [28] [µg/mL]	MIC [29] [µg/mL]	MIC [30] [µg/mL]	MIC [31] [µg/mL]	MIC [32] [µg/mL]	MIC [33] [µg/mL]	MIC [34] [µg/mL]	MIC [35] [µg/mL]	other results
CCCC[C@H](CN(O)C=O)C(=O)N1CC=C[C@H]1C(=O)Nc1ccc(F)cn1	Stable	0.25 (≈ 0.661 µM)	0.5 (≈ 1.32 µM)	> 64	Stable	soluble	0.5 (≈ 1.32 µM)	soluble	64 (≈ 169 µM)	1 (≈ 2.64 µM)	–	–	–	–	–	–	–	–	–	–	–
CCCC[C@H](CN(O)C=O)C(=O)N1CC=C[C@H]1C(=O)Nc1ncc(C)s1	Stable	0.125 (≈ 0.329 µM)	0.25 (≈ 0.657 µM)	32 (≈ 84.1 µM)	Stable	soluble	0.0625 (≈ 0.164 µM)	soluble	16 (≈ 42.1 µM)	0.25 (≈ 0.657 µM)	–	–	–	–	–	–	–	–	–	–	inhibition at 10 µM [11]: 5.5%; half-life [12]: 4.08 h; Tmax [13]: 0.625 h; Cmax [14]: 12400 ng/mL; clearance [15]: 17 mL/min/kg; MRT last [16]: 0.952 h; AUC(0-t) [17]: 21800 ng·h/mL; Vd [18]: 1.01 L/kg; AUC(0-t) [19]: 4920 ng·h/mL; AUC(0-inf) [20]: 4930 ng·h/mL; inhibition at 1 µM [21]: 5.7%; half-life [22]: 2.56 h; AUC(0-inf) [23]: 21900 ng·h/mL; MRT last [24]: 2.45 h; bioavailability [25]: 88.7%
C=C1C[C@@H](C(=O)Nc2ccc(F)cn2)N(C(=O)[C@H](CCCC)CN(O)C=O)C1	–	0.125 (≈ 0.319 µM)	0.25 (≈ 0.637 µM)	32 (≈ 81.5 µM)	–	–	0.5 (≈ 1.27 µM)	–	> 64	1 (≈ 2.55 µM)	0.5 (≈ 1.27 µM)	4 (≈ 10.2 µM)	16 (≈ 40.8 µM)	0.5 (≈ 1.27 µM)	16 (≈ 40.8 µM)	0.25 (≈ 0.637 µM)	32 (≈ 81.5 µM)	4 (≈ 10.2 µM)	8 (≈ 20.4 µM)	4 (≈ 10.2 µM)	MIC [36]: > 64 µg/mL; MIC [37]: 4 µg/mL (≈ 10.2 µM); MIC [38]: 16 µg/mL (≈ 40.8 µM); MIC [39]: 4 µg/mL (≈ 10.2 µM)
O=CN(O)C[C@@H](CC1CCCC1)C(=O)N1CC=C[C@H]1C(=O)Nc1ccccc1	–	1 (≈ 2.59 µM)	0.5 (≈ 1.3 µM)	32 (≈ 83 µM)	–	–	4 (≈ 10.4 µM)	–	32 (≈ 83 µM)	4 (≈ 10.4 µM)	≤ 0.06	0.5 (≈ 1.3 µM)	2 (≈ 5.19 µM)	0.125 (≈ 0.324 µM)	2 (≈ 5.19 µM)	≤ 0.06	> 64	0.25 (≈ 0.649 µM)	1 (≈ 2.59 µM)	0.5 (≈ 1.3 µM)	MIC [36]: 64 µg/mL (≈ 166 µM); MIC [37]: 1 µg/mL (≈ 2.59 µM); MIC [38]: 2 µg/mL (≈ 5.19 µM); MIC [39]: 1 µg/mL (≈ 2.59 µM)
